The record followed here is ChEMBL document CHEMBL4732136, “Synthesis, Tumor Specificity, and Photosensitizing Efficacy of Erlotinib-Conjugated Chlorins and Bacteriochlorins: Identification of a Highly Effective Candidate for Photodynamic Therapy of Cancer” (J Med Chem, 2021).

Each structure is given as a SMILES string. Some results are limits rather than exact numbers.

Data set [1] can be described thus: Drug uptake in human CFSE-stained HN-121 cells assessed as increase in drug retention at 1.6 uM in medium with 10% FBS followed by 48 hrs chase period by inverted fluorescence microscopic analysis. Format: ADME, cell-based. The conditions noted are these: hn-121, 48 h.
The next data set relates to FaDu. The experiment in a line: Photosensitizing activity in human FaDu cells assessed as reduction in cell viability pretreated with compound for 24 hrs followed by light irradiation at 1 J/cm2 and measured after 48 hrs by MTT assay. Format: functional, cell-based. The conditions noted are these: light or radiation study. In outline:
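Cells seeded at 0.01–0.05 x 10⁶ cells/ml; PS added 24 h after plating, top dose 1600 nM with 2-fold serial dilutions. Plates given 0 or 1 J/cm² light. MTT added 48 h later, formazan dissolved in DMSO, absorbance at 570 nm; IC50 from curve fitting.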

The subject of the next data set is UMUC3. Nature of the data set: Photosensitizing activity in human UMUC3 cells assessed as reduction in cell viability pretreated with compound for 24 hrs followed by light irradiation at 1 J/cm2 and measured after 48 hrs by MTT assay. It counts as functional, cell-based. The conditions noted are these: UMUC3, light or radiation study. In outline:
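Cells plated 0.01x10⁶ to 0.05x10⁶ cells/ml and allowed to adhere 24 h before photosensitizer was added, top dose 1600 nM with 2-fold serial dilutions. Plates received no light (0 J/cm²) or 1 J/cm² at 565 mW, 15 cm spot. After 48 h, MTT added for 3 h, formazan solubilized in DMSO and read at 570 nm; IC₅₀ fitted from dose-response.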
In general terms: Formazan colour is commonly taken as a measure of viable cells.

The nature of data set [2]: Drug uptake in human FaDu clone 49 cells assessed as increase in drug retention at 1.6 uM in RPMI medium with 10% FBS followed by 48 hrs chase period by inverted fluorescence microscopic analysis.
Data set [3] is described as follows: Drug uptake in tumor of SCID mouse xenografted with human UMUC3 cells at 0.47 micromol/kg, iv pretreated with compound followed by light irradiation at a dose of 135 J/cm2 and 75 mW/cm2 measured after 2 to 24 hrs by IVIS analysis. Format: ADME, organism-based, Neoplasm. The conditions noted are these: in vivo, time 2-24 hrs, dose 0.47 µmol/kg. In outline: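 Female SCID mice with UMUC3 flank/shoulder tumors, 3 per group. PS in 1% Tween80/5% dextrose given iv at 0.47, 0.25 or 0.125 μmol/kg. Whole-body fluorescence imaging by IVIS at several times after injection; average radiant efficiency measured in tumor, liver and skin.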
A general note: A xenograft is tissue or cells of one species grown in another, often human tumour cells in immunodeficient mice.

The nature of data set [4]: Drug uptake in human HNT1 cells at 3.2 uM incubated for 30 mins in serum free medium followed by […] in compound-free medium by inverted fluorescence microscopic analysis. It counts as ADME, cell-based. The conditions noted are these: hnt1, 0.5 h. An outline of the steps: (§1)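 Confluent HNT1 cultures (passage 116) given 3.2 μM PS for 30 min in serum-free medium, then 5 h in serum-containing medium with PS, then 15 h chase in serum medium without PS. Fluorescence recorded at 100X with varied camera exposures and quantified digitally; pixel signal normalized to time and cell number.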

The nature of data set [5]: Drug uptake in human HNT1 cells at 3.2 uM incubated for 30 mins in DMEM media with 10% FBS followed by […] in compound-free medium by inverted fluorescence microscopic analysis. The conditions noted are these: hnt1, 0.5 h, in the assay text read “in serum-free medium” for “in DMEM media with 10% FBS”. Format: ADME, cell-based. An outline of the steps: as §1
Data set [6] in a line: Drug uptake in human HN-143 cells assessed as increase in drug retention retention at 3 uM in medium with 10% FBS incubated for 5 hrs followed by 40 hrs chase period by inverted fluorescence microscopic analysis. Format: ADME, cell-based. The conditions noted are these: hn-143, 5 h. An outline of the steps:
(§2)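 Five-day co-cultures of HN-143 tumor epithelial cells and HN-166 tumor fibroblasts, both primary head & neck tumor cultures grown on collagen-1 under selective media. PS in 10% FBS medium for 5 h, then 40 h chase without PS. Phase-contrast and fluorescence images taken at 100X with 500 ms exposure; signal normalized to recording time and cell number.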

The nature of data set [7]: Drug uptake in human HN-166 cells assessed as increase in drug retention retention at 3 uM in medium with 10% FBS incubated for 5 hrs followed by 40 hrs chase period by inverted fluorescence microscopic analysis. Format: ADME, cell-based. The conditions noted are these: hn-166, 5 h. In outline: as §2

What is called IC50 is the midpoint of a concentration-inhibition curve. Regarding `CCC1=C(C)c2cc3[nH]c(c(C)c3CC)c(-c3ccc(C(=O)NCc4ccc(I)cc4)cc3)c3nc(c4c5[nH]c(cc1n2)c(C)c5C(=O)C4)[C@@H](CCC(=O)OC)[C@@H]3C`, the Drug uptake result in data set [1] and in [2] was “Not Active” throughout. For the same molecule, the results for the IC50 in the data set on FaDu and in the data set on UMUC3 were 1.25 µM and 0.196 µM, respectively.
Turning to `CCC1=C(C)c2cc3[nH]c(cc4nc(c5c6[nH]c(cc1n2)c(C)c6C(=O)C5)[C@@H](CCC(=O)O)[C@@H]4C)c(C)c3C(C)OCc1ccc(C#Cc2cccc(Nc3ncnc4cc(OCCOC)c(OCCOC)cc34)c2)cc1` (some centres not stated), the Drug uptake result in data set [1] and in data set [2] was “Active” in each case. The IC50 was 0.0596 µM with FaDu and 0.0344 µM with UMUC3.
For the molecule `CCC1=C(C)c2cc3[nH]c(cc4nc(c5c6[nH]c(cc1n2)c(C)c6C(=O)C5)[C@@H](CCC(=O)O)[C@@H]4C)c(C)c3C(C)OCc1cccc(C#Cc2cccc(Nc3ncnc4cc(OCCOC)c(OCCOC)cc34)c2)c1` (some centres not stated), the concentration for half-maximal inhibition (IC50) in the data set with FaDu worked out at 0.0318 µM; with UMUC3, 0.0548 µM. Moreover, the figures for the Drug uptake result in [3], in data set [4] and in data set [5] were “Not Active”, “Active” and “Active”, respectively.
Take `CCC1c2cc3[nH]c4c(c5nc(cc6[nH]c(cc(n2)C1C)c(C(C)OCc1cccc(C#Cc2cccc(Nc7ncnc8cc(OCCOC)c(OCCOC)cc78)c2)c1)c6C)[C@@H](C)[C@@H]5CCC(=O)OC)CC(=O)c4c3C` (some centres not stated): the Drug uptake entry in data set [1] and in [2] was “Not Active” in each case. In the data set on UMUC3, the IC50 was found to be 0.0168 µM.
Turning to `CCCCCCOC(C)c1c(C)c2cc3nc(c4c5[nH]c(cc6nc(cc1[nH]2)C(C)=C6CC)c(C)c5C(=O)C4)[C@@H](CCC(=O)NCc1cccc(C#Cc2cccc(Nc4ncnc5cc(OCCOC)c(OCCOC)cc45)c2)c1)[C@@H]3C` (some centres not stated), the Drug uptake result in [1], in data set [6], in data set [2] and in data set [7] was “Active” in each case. Further, the half-maximal inhibitory concentration (IC50) in the data set with UMUC3 is 0.0434 µM.
On to `CCCCCCOC(C)c1c(C)c2cc3nc(c(CC(=O)OC)c4[nH]c(cc5nc(cc1[nH]2)C(C)=C5CC)c(C)c4C(=O)NCCCOCCOCCOCCCNC(=O)Cc1cccc(I)c1)[C@@H](CCC(=O)OC)[C@@H]3C` (some centres not stated), for which the 50% inhibitory concentration (IC50) in the data set on FaDu turned out to be 0.0154 µM; in the data set with UMUC3, 0.0068 µM.
In the case of `CCCCCCOC(C)c1c(C)c2cc3nc(c4c5[nH]c(cc6nc(cc1[nH]2)C(C)=C6CC)c(C)c5C(=O)C4)[C@@H](CCC(=O)NC(CCC(=O)NCc1cccc(C#Cc2cccc(Nc4ncnc5cc(OCCOC)c(OCCOC)cc45)c2)c1)(CCC(=O)NCc1cccc(C#Cc2cccc(Nc4ncnc5cc(OCCOC)c(OCCOC)cc45)c2)c1)CCC(=O)NCc1cccc(C#Cc2cccc(Nc4ncnc5cc(OCCOC)c(OCCOC)cc45)c2)c1)[C@@H]3C` (some centres not stated), the Drug uptake result in data set [1] and in data set [2] was “Not Active” each time.
Regarding `CCCCCCOC(C)c1c(C)c2cc3nc(c4c5[nH]c(cc6nc(cc1[nH]2)C(C)=C6CC)c(C)c5C(=O)C4)[C@@H](CCC(=O)NCc1cccc(I)c1)[C@@H]3C` (some centres not stated), the figures for the concentration for half-maximal inhibition (IC50) with FaDu and in the data set on UMUC3 were 0.52 µM and 0.187 µM, respectively.
As for `CCCCCCOC(C)c1c(C)c2cc3nc(c(CC(=O)OC)c4[nH]c(cc5nc(cc1[nH]2)C(C)=C5CC)c(C)c4C(=O)NCc1cccc(C#Cc2cccc(Nc4ncnc5cc(OCCOC)c(OCCOC)cc45)c2)c1)[C@@H](CCC(=O)OC)[C@@H]3C` (some centres not stated), the Drug uptake entry in [1] is “Not Active”; in data set [6], “Active”; in data set [2], “Not Active”; in data set [7] it was “Active”. Further, the half-inhibitory concentration (IC50) in the data set on UMUC3 came out at 0.0035 µM.
Take `C=Cc1c(C)c2cc3nc(c(CC(=O)OC)c4[nH]c(cc5nc(cc1[nH]2)C(C)=C5CC)c(C)c4C(=O)NCc1cccc(I)c1)[C@@H](CCC(=O)OC)[C@@H]3C`: the IC50 with FaDu was 0.0138 µM; in the data set with UMUC3 it was 0.0282 µM.
Turning to `CCCCCCOC(C)c1c(C)c2cc3nc(c(CC(=O)OC)c4[nH]c(cc5nc(cc1[nH]2)C(C)=C5CC)c(C)c4C(=O)NCc1cccc(I)c1)[C@@H](CCC(=O)OC)[C@@H]3C` (some centres not stated), the Drug uptake entry in data set [1] and in [2] was “Not Active” in each case.
Regarding `CCC1c2cc3[nH]c4c(c5nc(cc6[nH]c(cc(n2)C1C)c(C(C)OCc1cccc(C#Cc2cccc(Nc7ncnc8cc(OCCOC)c(OCCOC)cc78)c2)c1)c6C)[C@@H](C)[C@@H]5CCC(=O)O)CC(=O)c4c3C` (some centres not stated), the Drug uptake entry in [1] and in data set [2] was “Not Active” in each case. Further, the IC50 in the data set with UMUC3 was found to be 0.0089 µM.
For the molecule `C=Cc1c(C)c2cc3nc(c(CC(=O)OC)c4[nH]c(cc5nc(cc1[nH]2)C(C)=C5CC)c(C)c4C(=O)NCCNC(=O)COCC(=O)NCCCOCCOCCOCCCNC(=O)Cc1cccc(I)c1)[C@@H](CCC(=O)OC)[C@@H]3C`, the Drug uptake result in data set [1] and in data set [2] was “Not Active” throughout. In addition, the results for the IC50 in the data set with FaDu and with UMUC3 were 0.0192 µM and 0.0264 µM, respectively.
`C=Cc1c(C)/c2[nH]/c1=C\C1=NC(=C\C3=C(C)C4C(=O)N(Cc5cccc(C#Cc6cccc(Nc7ncnc8cc(OCCOC)c(OCCOC)cc78)c6)c5)C(=O)/C(=C5N=C(\C=2)[C@@H](C)[C@@H]/5CCC(=O)OC)C4N3)/C(CC)=C1C` (some centres not stated): the Drug uptake entry in [1] and in data set [2] was “Not Active” throughout.
As for `CCCCCCOC(C)c1c(C)c2cc3nc(c(CC(=O)OC)c4[nH]c(cc5nc(cc1[nH]2)C(C)=C5CC)c(C)c4C(=O)NCCCOCCOCCOCCCNC(=O)Cc1cccc(C#Cc2cccc(Nc4ncnc5cc(OCCOC)c(OCCOC)cc45)c2)c1)[C@@H](CCC(=O)OC)[C@@H]3C` (some centres not stated), the Drug uptake result in data set [1], in [6], in data set [2] and in data set [7] was “Active” each time. The concentration for half-maximal inhibition (IC50) in the data set with FaDu turned out to be 0.0214 µM; in the data set with UMUC3 it was 0.0075 µM.
Turning to `C=Cc1c(C)c2cc3nc(c(CC(=O)NCc4cccc(C#Cc5cccc(Nc6ncnc7cc(OCCOC)c(OCCOC)cc67)c5)c4)c4[nH]c(cc5nc(cc1[nH]2)C(C)=C5CC)c(C)c4C(=O)OC)[C@@H](CCC(=O)OC)[C@@H]3C`, the values for the IC50 in the data set on FaDu and in the data set with UMUC3 were 0.166 µM and 0.045 µM, respectively.
With `C=Cc1c(C)c2cc3nc(c(CC(=O)OC)c4[nH]c(cc5nc(cc1[nH]2)C(C)=C5CC)c(C)c4C(=O)NCCNC(=O)COCC(=O)NCCCOCCOCCOCCCNC(=O)Cc1cccc(C#Cc2cccc(Nc4ncnc5cc(OCCOC)c(OCCOC)cc45)c2)c1)[C@@H](CCC(=O)OC)[C@@H]3C`, the Drug uptake result in data set [1] and in data set [2] was “Not Active” each time. Besides, the IC50 in the data set with FaDu stood at 0.0886 µM; in the data set with UMUC3, 0.0592 µM.
Turning to `C=Cc1c(C)c2cc3nc(c(CC(=O)OC)c4[nH]c(cc5nc(cc1[nH]2)C(C)=C5CC)c(C)c4C(=O)NCc1cccc(C#Cc2cccc(Nc4ncnc5cc(OCCOC)c(OCCOC)cc45)c2)c1)[C@@H](CCC(=O)OC)[C@@H]3C`, the results for the IC50 in the data set on FaDu and in the data set with UMUC3 were 0.0334 µM and 0.0396 µM, respectively.
Consider `CCC1=C(C)c2cc3[nH]c(c(C)c3CC)c(-c3ccc(C(=O)NCc4ccc(C#Cc5cccc(Nc6ncnc7cc(OCCOC)c(OCCOC)cc67)c5)cc4)cc3)c3nc(c4c5[nH]c(cc1n2)c(C)c5C(=O)C4)[C@@H](CCC(=O)OC)[C@@H]3C`, for which the Drug uptake result in data set [1] and in [2] was “Not Active” each time. In addition, the half-maximal inhibitory concentration (IC50) with FaDu is more than 10 µM.
